Measured values taken from ChEMBL document CHEMBL3286371, “wALADin benzimidazoles differentially modulate the function of porphobilinogen synthase orthologs” (J Med Chem, 2014).
Active and inactive are the calls of the source. No cut-off for these calls is given here.

Tests used:
[1] = target: T1, Delta-aminolevulinic acid dehydratase (Escherichia coli (strain K12)) (UniProt P0ACB2); assay: Stimulation of Escherichia coli recombinant PBGS using 5-ALA as substrate at […]
T1 sequence (whole entry): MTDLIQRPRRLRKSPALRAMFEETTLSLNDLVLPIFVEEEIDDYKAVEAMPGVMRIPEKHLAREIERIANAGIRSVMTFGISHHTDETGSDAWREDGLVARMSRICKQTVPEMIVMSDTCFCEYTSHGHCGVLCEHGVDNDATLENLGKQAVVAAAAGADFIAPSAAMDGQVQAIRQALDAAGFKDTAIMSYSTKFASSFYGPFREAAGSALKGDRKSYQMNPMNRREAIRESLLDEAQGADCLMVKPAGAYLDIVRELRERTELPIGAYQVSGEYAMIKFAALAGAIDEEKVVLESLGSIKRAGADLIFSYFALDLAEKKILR

[2] = target: T2, Delta-aminolevulinic acid dehydratase, chloroplastic (Pisum sativum, UniProt P30124); assay: Inhibition of Pisum sativum PBGS using 5-ALA as substrate; parameters: species or system Lathyrus oleraceus
T2 sequence (P30124 whole entry): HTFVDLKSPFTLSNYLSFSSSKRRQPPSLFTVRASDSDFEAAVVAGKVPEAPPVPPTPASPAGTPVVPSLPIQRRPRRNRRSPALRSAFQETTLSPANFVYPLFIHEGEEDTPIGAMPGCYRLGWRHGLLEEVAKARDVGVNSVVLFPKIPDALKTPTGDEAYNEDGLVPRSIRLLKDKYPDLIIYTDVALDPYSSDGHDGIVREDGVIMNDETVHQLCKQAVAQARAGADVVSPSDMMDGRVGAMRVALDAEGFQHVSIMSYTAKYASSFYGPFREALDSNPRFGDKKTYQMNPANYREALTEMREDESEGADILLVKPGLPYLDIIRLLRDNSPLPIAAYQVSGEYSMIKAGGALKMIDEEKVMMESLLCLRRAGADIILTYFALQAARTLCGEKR
How it was run: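 Pea (P. sativum) PBGS at 300 nM subunit in 100 mM BTP-HCl pH 8.5 with 1 mM MgCl2, 5 mM DTT and 0.2 mM 5-ALA, 15 min at 36 °C. Porphobilinogen detected with Ehrlich's reagent. Activity normalized to 6.7% DMSO control as 100%. IC50 from variable-slope normalized-response fit.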

[3] = target: Delta-aminolevulinic acid dehydratase (Pseudomonas aeruginosa (strain ATCC 15692 / PAO1 / 1C / PRS 101 / LMG12228), UniProt Q59643); assay: Inhibition of Pseudomonas aeruginosa PAO1 recombinant PBGS using 5-ALA as substrate
How it was run: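 Turnover kept at or below 30%. Porphobilinogen measured with Ehrlich's reagent. IC50 by variable-slope fit of activity normalized to DMSO control.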

[4] = target: T1, Delta-aminolevulinic acid dehydratase (Escherichia coli (strain K12)); assay: Inhibition of Escherichia coli recombinant PBGS using 5-ALA as substrate at […]
[5] = target: T3, Delta-aminolevulinic acid dehydratase (Homo sapiens, UniProt P13716); assay: Inhibition of human PBGS using 5-ALA as substrate
T3 sequence (P13716 whole entry): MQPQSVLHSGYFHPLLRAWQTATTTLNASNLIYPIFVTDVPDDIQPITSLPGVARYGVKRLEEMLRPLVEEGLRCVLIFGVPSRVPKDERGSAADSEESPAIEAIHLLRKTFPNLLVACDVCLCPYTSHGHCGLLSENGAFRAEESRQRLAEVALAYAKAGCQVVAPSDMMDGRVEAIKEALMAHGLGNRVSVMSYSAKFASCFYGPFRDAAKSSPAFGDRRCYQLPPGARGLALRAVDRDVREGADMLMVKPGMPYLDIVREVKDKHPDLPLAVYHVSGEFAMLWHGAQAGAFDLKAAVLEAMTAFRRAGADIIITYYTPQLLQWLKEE

[6] = system: Toxoplasma gondii; assay: Stimulation of Toxoplasma gondii recombinant PBGS using 5-ALA as substrate at […]
[7] = target: Delta-aminolevulinic acid dehydratase (Pseudomonas aeruginosa (strain ATCC 15692 / PAO1 / 1C / PRS 101 / LMG12228)) (UniProt Q59643); assay: Stimulation of Pseudomonas aeruginosa PAO1 recombinant PBGS using 5-ALA as substrate at […]
[8] = target: Delta-aminolevulinic acid dehydratase (Yersinia enterocolitica W22703) (UniProt F4MUJ9); assay: Stimulation of Yersinia enterocolitica recombinant PBGS expressed in Escherichia coli using 5-ALA as substrate at […]
[9] = target: Delta-aminolevulinic acid dehydratase (Pseudomonas aeruginosa (strain ATCC 15692 / PAO1 / 1C / PRS 101 / LMG12228)) (UniProt Q59643); assay: Inhibition of Pseudomonas aeruginosa PAO1 recombinant PBGS using 5-ALA as substrate at […]
[10] = target: T4, Delta-aminolevulinic acid dehydratase (Drosophila melanogaster, UniProt Q9VTV9); assay: Inhibition of Drosophila melanogaster recombinant PBGS using 5-ALA as substrate
T4 sequence (Q9VTV9 whole entry): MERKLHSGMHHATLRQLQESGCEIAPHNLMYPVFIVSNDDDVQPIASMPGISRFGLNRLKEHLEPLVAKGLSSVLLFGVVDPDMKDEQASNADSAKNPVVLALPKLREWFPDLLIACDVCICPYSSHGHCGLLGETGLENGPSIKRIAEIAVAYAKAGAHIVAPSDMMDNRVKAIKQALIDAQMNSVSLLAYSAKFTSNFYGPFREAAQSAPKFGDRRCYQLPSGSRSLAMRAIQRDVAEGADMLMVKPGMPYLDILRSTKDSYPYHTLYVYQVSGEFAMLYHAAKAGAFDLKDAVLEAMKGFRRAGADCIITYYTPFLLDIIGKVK

[11] = target: T5, Delta-aminolevulinic acid dehydratase (Wolbachia sp. subsp. Brugia malayi (strain TRS), UniProt Q5GSR3); assay: Inhibition of C-terminal His-tagged Wolbachia PBGS using 5-ALA as substrate
T5 sequence (Q5GSR3 whole entry): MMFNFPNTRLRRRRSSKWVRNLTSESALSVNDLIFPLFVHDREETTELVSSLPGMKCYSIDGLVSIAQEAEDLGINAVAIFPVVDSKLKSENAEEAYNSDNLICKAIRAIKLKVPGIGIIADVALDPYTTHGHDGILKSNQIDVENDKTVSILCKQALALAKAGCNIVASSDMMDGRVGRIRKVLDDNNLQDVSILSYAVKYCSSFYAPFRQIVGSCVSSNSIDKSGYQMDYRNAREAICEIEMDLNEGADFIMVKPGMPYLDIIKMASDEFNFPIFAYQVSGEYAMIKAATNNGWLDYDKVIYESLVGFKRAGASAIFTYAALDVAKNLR

[12] = system: Toxoplasma gondii; assay: Inhibition of Toxoplasma gondii recombinant PBGS using 5-ALA as substrate at […]
[13] = target: Delta-aminolevulinic acid dehydratase (Yersinia enterocolitica W22703) (UniProt F4MUJ9); assay: Inhibition of Yersinia enterocolitica recombinant PBGS expressed in Escherichia coli using 5-ALA as substrate at […]

Sequence of Delta-aminolevulinic acid dehydratase (Yersinia enterocolitica W22703) (F4MUJ9 as listed by the source): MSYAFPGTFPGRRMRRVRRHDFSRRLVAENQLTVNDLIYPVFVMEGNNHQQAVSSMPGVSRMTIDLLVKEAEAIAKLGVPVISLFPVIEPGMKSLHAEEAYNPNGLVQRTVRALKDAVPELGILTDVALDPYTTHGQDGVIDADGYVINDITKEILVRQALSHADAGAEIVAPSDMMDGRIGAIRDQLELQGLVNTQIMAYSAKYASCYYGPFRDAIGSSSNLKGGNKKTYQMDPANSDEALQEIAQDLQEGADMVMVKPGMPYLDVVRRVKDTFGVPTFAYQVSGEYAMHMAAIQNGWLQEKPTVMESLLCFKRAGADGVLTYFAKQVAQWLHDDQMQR
Sequence of Delta-aminolevulinic acid dehydratase (Pseudomonas aeruginosa (strain ATCC 15692 / PAO1 / 1C / PRS 101 / LMG12228)) (Q59643 whole entry): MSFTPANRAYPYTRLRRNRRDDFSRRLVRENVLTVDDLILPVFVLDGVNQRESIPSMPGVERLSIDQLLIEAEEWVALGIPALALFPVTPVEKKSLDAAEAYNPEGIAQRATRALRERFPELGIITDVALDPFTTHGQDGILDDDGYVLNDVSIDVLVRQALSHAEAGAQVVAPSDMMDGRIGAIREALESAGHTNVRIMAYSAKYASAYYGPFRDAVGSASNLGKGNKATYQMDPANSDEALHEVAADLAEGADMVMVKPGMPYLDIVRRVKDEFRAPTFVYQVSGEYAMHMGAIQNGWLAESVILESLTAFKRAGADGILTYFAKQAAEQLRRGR
Sequence of Delta-aminolevulinic acid dehydratase (Pseudomonas aeruginosa (strain ATCC 15692 / PAO1 / 1C / PRS 101 / LMG12228), UniProt Q59643) (Q59643 whole entry): as above

O=C(O)c1ccc2c(c1)ncn2Cc1cccc(C(F)(F)F)c1
Smax [1]: 100%
IC50 [2]: 18.5 µM
IC50 [3]: 94 µM
inhibition [4]: inactive
IC50 [5]: 197 µM
Smax [6]: 100%
Smax [7]: 100%
Smax [8]: 100%
inhibition [9]: inactive
IC50 [10]: 340 µM
IC50 [11]: 13 µM
inhibition [12]: inactive
inhibition [13]: inactive

O=C(O)c1ccc2c(c1)ncn2Cc1ccccc1
Smax [1]: 100%
IC50 [2]: 182 µM
inhibition [4]: inactive
IC50 [5]: 213 µM
Smax [6]: 100%
Smax [7]: 100%
Smax [8]: 100%
inhibition [9]: inactive
IC50 [10]: 1030 µM
IC50 [11]: 197 µM
inhibition [12]: inactive
inhibition [13]: inactive

O=C(NCCc1nc2cccc(C(=O)O)c2n1Cc1cccc(C(F)(F)F)c1)c1cccs1
Smax [1]: 100%
IC50 [2]: > 500 µM
inhibition [4]: inactive
Smax [6]: 113%
Smax [7]: 100%
Smax [8]: 118%
inhibition [9]: inactive
IC50 [10]: > 1000 µM
IC50 [11]: 164 µM

Cc1cccc(Cn2cnc3cc(C(=O)O)ccc32)c1
Smax [1]: 100%
IC50 [2]: 95.9 µM
inhibition [4]: inactive
IC50 [5]: 222 µM
Smax [6]: 100%
Smax [7]: 100%
Smax [8]: 100%
inhibition [9]: inactive
IC50 [10]: 371 µM
IC50 [11]: 134 µM
inhibition [12]: inactive
inhibition [13]: inactive

O=C(O)c1ccc2[nH]c(CCNC(=O)c3cccs3)nc2c1
Smax [1]: 100%
IC50 [2]: 114 µM
inhibition [4]: inactive
Smax [6]: 100%
Smax [7]: 100%
Smax [8]: 100%
inhibition [9]: inactive
IC50 [10]: 448 µM
IC50 [11]: 500 µM
inhibition [12]: inactive
inhibition [13]: inactive

O=C(O)c1ccc2c(c1)ncn2Cc1ccc(C(F)(F)F)cc1
Smax [1]: 100%
IC50 [2]: 43.1 µM
inhibition [4]: inactive
IC50 [5]: 173 µM
Smax [6]: 100%
Smax [7]: 100%
Smax [8]: 100%
inhibition [9]: inactive
IC50 [10]: 620 µM
IC50 [11]: 87.7 µM
inhibition [12]: inactive
inhibition [13]: inactive
